Data: ChEMBL document CHEMBL1127825, “Synthesis and in vitro evaluation of 9-anilino-3,6-diaminoacridines active against a multidrug-resistant strain of the malaria parasite Plasmodium falciparum” (J Med Chem, 1994)
In brackets after ≈: the same amount, converted by molar mass.

Legend:
Plasmodium falciparum [1] = test: (§1) Inhibitory concentration against Plasmodium falciparum K1 infected erythrocytes; assay type: functional
Jurkat = test: Concentration required to reduce growth of human jurkat leukemia cells to 50% of control cultures, determined using a 72 hr continuous exposure; assay type: functional, cell-based
Method in brief: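 Human Jurkat leukemia cells given continuous drug exposure for 72 h, then counted on a hemocytometer. IC50 is the concentration that cuts cell growth to 50% of untreated controls. Values are means of at least two independent determinations, with variation typically ±15%.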

Plasmodium falciparum [2] = test: Inhibitory concentration against Plasmodium falciparum D6 infected erythrocytes; assay type: functional, organism-based
Plasmodium falciparum [3] = test: Inhibitory concentration against Plasmodium falciparum W2 infected erythrocytes; assay type: functional, organism-based
Plasmodium falciparum [4] = test: Inhibitory concentration IC50 against Plasmodium falciparum K1 by [3H]hypoxanthine uptake over 24 hr; assay type: functional, organism-based
Method in brief: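 K1 strain of P. falciparum (chloroquine- and pyrimethamine-resistant) in infected erythrocyte suspensions at 0.5% initial parasitemia, exposed to drug for 24 h at 37 °C. Read-out is [3H]hypoxanthine incorporation into parasites. IC50 is the concentration giving 50% inhibition relative to untreated controls.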

[5] = In vitro therapeutic index value is the ratio between IC50 values of [J] and [P]; assay type: cell-based; details: human, Jurkat cells; read-out: TI
Plasmodium falciparum [6] = test: Minimum inhibitory concentration (IC90) against Plasmodium falciparum K1 infected erythrocytes
Plasmodium falciparum [7] = test: as above; remark: listed apart in the source
Plasmodium falciparum [8] = test: as §1; assay type: functional, organism-based
Method in brief: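 Chloroquine- and pyrimethamine-resistant K1 strain in infected erythrocyte suspensions (0.5% initial parasitemia), exposed to drug for 24 h at 37 °C. Read-out: [3H]hypoxanthine incorporation into parasites. IC50 in μM is the concentration that reduces incorporation to 50% of untreated controls.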

[9] = target: T1, DNA topoisomerase 2 (Plasmodium falciparum K1) (UniProt P41001); test: Minimum inhibitory concentration required to completely inhibit topoisomerase II activity from Plasmodium falciparum was determined using P4 DNA […] assay
T1 sequence (whole entry): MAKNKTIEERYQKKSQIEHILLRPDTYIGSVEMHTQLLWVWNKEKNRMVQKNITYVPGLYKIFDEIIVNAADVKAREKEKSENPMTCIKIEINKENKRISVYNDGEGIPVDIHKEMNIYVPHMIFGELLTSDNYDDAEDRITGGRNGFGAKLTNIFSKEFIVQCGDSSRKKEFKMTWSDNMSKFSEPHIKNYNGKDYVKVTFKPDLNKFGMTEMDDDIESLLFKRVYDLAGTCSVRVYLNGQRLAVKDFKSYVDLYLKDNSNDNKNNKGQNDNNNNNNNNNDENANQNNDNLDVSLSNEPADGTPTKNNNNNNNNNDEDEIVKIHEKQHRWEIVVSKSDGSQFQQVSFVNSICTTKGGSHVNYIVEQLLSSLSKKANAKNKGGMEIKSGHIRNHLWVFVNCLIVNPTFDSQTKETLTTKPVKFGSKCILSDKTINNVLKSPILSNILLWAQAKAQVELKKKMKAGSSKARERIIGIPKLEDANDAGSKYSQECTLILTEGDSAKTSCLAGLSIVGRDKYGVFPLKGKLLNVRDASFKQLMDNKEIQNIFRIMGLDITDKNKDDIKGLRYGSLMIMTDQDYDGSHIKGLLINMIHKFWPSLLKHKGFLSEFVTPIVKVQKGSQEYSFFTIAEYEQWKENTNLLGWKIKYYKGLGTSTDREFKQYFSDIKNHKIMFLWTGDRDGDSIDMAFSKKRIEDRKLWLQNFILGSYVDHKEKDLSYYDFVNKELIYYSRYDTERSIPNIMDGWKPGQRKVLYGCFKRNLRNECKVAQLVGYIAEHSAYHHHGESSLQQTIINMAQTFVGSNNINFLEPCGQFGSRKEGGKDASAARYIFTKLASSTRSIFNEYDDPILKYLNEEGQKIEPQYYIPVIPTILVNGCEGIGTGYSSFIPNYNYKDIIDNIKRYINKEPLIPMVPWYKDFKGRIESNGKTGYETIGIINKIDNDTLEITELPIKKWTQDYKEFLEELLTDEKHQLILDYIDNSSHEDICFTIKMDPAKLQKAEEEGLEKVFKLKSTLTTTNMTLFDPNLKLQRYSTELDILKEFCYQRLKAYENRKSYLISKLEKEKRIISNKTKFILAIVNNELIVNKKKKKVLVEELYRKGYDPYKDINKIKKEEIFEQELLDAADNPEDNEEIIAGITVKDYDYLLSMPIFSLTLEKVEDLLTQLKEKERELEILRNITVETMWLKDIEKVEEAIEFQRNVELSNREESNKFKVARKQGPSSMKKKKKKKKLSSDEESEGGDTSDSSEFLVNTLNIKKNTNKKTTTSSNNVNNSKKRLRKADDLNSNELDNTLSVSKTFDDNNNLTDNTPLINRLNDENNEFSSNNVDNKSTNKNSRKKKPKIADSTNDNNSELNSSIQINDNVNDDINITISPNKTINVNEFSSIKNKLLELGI

[10] = target: DNA topoisomerase II (Homo sapiens) (UniProt P11388+Q02880); test: Minimum inhibitory concentration required to completely inhibit topoisomerase II activity from jurkat human leukemia cells was determined using P4 DNA unknotting assay
Method in brief: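 Enzyme is a partially purified topoisomerase II extract from midlog Jurkat cells, made by sonication in Tris pH 8/KCl/MgCl2/EGTA buffer with protease inhibitors, then PEG/KCl precipitation. Extract is diluted to a set P4 DNA unknotting activity. Proteinase K method scores unknotting and linearization of phage P4 DNA on 0.7% agarose gels stained with ethidium bromide. MIC is the concentration giving complete inhibition.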

Row | Structure (SMILES) | IC50 (Plasmodium falciparum [1]) [µM] | IC50 (Jurkat) [µM] | IC50 (Plasmodium falciparum [3]) [µM] | IC50 (Plasmodium falciparum [4]) [µM] | IC50 (Plasmodium falciparum [8]) [µM] | MIC [9] [µM] | MIC [10] [µM] | IC50 (Plasmodium falciparum [2]) [µM] | selectivity ratio [5] | IC90 (Plasmodium falciparum [6]) [µM] | IC90 (Plasmodium falciparum [7]) [µM]
1 | C=C[C@H]1CN2CC[C@H]1C[C@H]2[C@H](O)c1ccnc2ccc(OC)cc12 [QUININE] |  |  | 0.1 |  |  |  |  | 0.048 |  | 0.3 | 
2 | OC(c1cc(C(F)(F)F)nc2c(C(F)(F)F)cccc12)C1CCCCN1 (stereo not given) [MEFLOQUINE] |  |  |  |  |  |  |  | 0.017 |  |  | 0.07

Further lines, with some results ahead:

Row | IC50 (Plasmodium falciparum [1]) [µM] | IC50 (Jurkat) [µM] | IC50 (Plasmodium falciparum [3]) [µM] | IC50 (Plasmodium falciparum [4]) [µM] | IC50 (Plasmodium falciparum [8]) [µM] | MIC [9] [µM] | MIC [10] [µM] | Structure (SMILES) | IC50 (Plasmodium falciparum [2]) [µM] | selectivity ratio [5] | IC90 (Plasmodium falciparum [6]) [µM] | IC90 (Plasmodium falciparum [7]) [µM]
3 | 0.25 |  |  |  |  |  |  | CCN(CC)CCCC(C)Nc1ccnc2cc(Cl)ccc12 (stereo not given) [CHLOROQUINE] |  |  |  | 
4 | 0.027 | 4 | 0.0008 | 0.0027 |  |  |  | COc1ccc2nc3cc(Cl)ccc3c(Nc3cc(CN4CCCC4)c(O)c(CN4CCCC4)c3)c2n1 [PYRONARIDINE] | 0.001 | 1480 |  | 
5 |  | 15 | 0.037 | 0.025 | 0.025 | 10 (≈ 3.15 µg/mL) | 20 (≈ 6.31 µg/mL) | Nc1ccc(Nc2c3ccc(N)cc3nc3cc(N)ccc23)cc1 | 0.033 | 600 |  | 
